Measurements published in ChEMBL document CHEMBL2040743, “Pipestelides A-C: cyclodepsipeptides from the Pacific marine sponge Pipestela candelabra” (J Nat Prod, 2012).

Columns and labels:
KB [1] = assay: Inhibition of cell proliferation of human KB cells at 10 uM after 72 hrs by CellTiter assay; format: functional
In short: (§1)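 KB cells from NCI grown in D-MEM with 10% fetal calf serum and antibiotics under 5% CO2. 600 cells/well, compound in DMSO added 24 h after seeding (1% DMSO final), exposure 72 h. MTS reagent for 3 h at 37 °C, A490. % inhibition = (1 − OD treated/OD DMSO control) × 100, mean ± SE of triplicates.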

KB [2] = assay: Inhibition of cell proliferation of human KB cells at 1 uM after 72 hrs by CellTiter 96 assay; format: functional; in short: as §1
KB [3] = assay: Growth inhibition of human KB cells after 72 hrs by CellTiter 96 assay; format: functional, cell-based
In short: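 NCI KB cells in D-MEM with 10% fetal calf serum and antibiotics, 5% CO2. 600 cells/well, dosed 24 h after plating from DMSO stocks, 1% DMSO final. Tested from 5 nM to 100 μM for 72 h, then 3 h at 37 °C with MTS reagent and A490 read. IC50 taken from separate duplicate experiments, values given individually.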

IC50 (KB [3]) [nM]	SMILES	inhibition at 10 µM (KB [1]) [%]	inhibition at 1 µM (KB [2]) [%]
121	C/C1=C\[C@H](C)C[C@H](C)OC(=O)C[C@H](c2ccc(O)cc2)NC(=O)[C@@H](Cc2c(Br)[nH]c3ccccc23)N(C)C(=O)[C@H](CO)NC(=O)[C@@H](C)C1 [JASPAMIDE E]	100	100
100	C/C1=C\[C@H](C)C[C@H](C)OC(=O)C[C@H](c2ccc(O)c(Br)c2)NC(=O)[C@@H](Cc2c(Br)[nH]c3ccccc23)N(C)C(=O)[C@H](C)NC(=O)[C@@H](C)C1 [PIPESTELIDE A]	100	100
–	C/C(=C\[C@H](C)C[C@H](C)O)C[C@H](C)C(=O)N[C@@H](C)C(=O)N(C)[C@H](Cc1c(Br)[nH]c2ccccc12)C(=O)N[C@H](CC(=O)O)c1ccc(O)cc1 [JASPLAKINOLIDE Z1]	30	–
214	C[C@@H]1NC(=O)[C@@H](C)C/C(CO)=C/[C@H](C)C[C@H](C)OC(=O)C[C@H](c2ccc(O)cc2)NC(=O)[C@@H](Cc2c(Br)[nH]c3ccccc23)N(C)C1=O [JASPAMIDE L]	99	100
–	C=C1C[C@H](C)C(=O)N[C@@H](C)C(=O)N(C)[C@H](Cc2c(Br)[nH]c3ccccc23)C(=O)N[C@@H](c2ccc(O)cc2)CC(=O)O[C@@H](C)C[C@@H](C)[C@@H]1O [JASPLAKINOLIDE CB]	100	75
–	C/C1=C/[C@H](C)C(=O)N[C@@H](C)C(=O)N(C)[C@H](Cc2c(Br)[nH]c3ccccc23)C(=O)N[C@@H](c2ccc(O)cc2)CC(=O)O[C@@H](C)C[C@@H](C)[C@H]1O [PIPESTELIDE B]	100	0
–	C=C1C[C@H](C)C(=O)N[C@@H](C)C(=O)N(C)[C@H](Cc2c(Br)[nH]c3ccccc23)C(=O)N[C@@H](c2ccc(O)cc2)CC(=O)O[C@@H](C)C[C@@H](C)[C@H]1O [JASPLAKINOLIDE CA]	80	0
3350	C/C1=C\[C@H](C)C[C@H](C)OC(=O)C[C@H](c2ccc(O)cc2)NC(=O)[C@@H](Cc2c(Br)[nH]c3ccccc23)N(C)C(=O)[C@H](C)NC(=O)[C@@H](C)C1O (stereo partly drawn) [JASPAMIDE K]	100	100

SMILES	IC50 (KB [3]) [nM]	inhibition at 10 µM (KB [1]) [%]	inhibition at 1 µM (KB [2]) [%]
C=C1C[C@H](C)C(=O)N[C@@H](C)C(=O)N(C)[C@H](Cc2c(Br)[nH]c3ccccc23)C(=O)N[C@@H](c2ccc(O)cc2)CC(=O)O[C@@H](C)C[C@@H](C)C1=O [JASPLAKINOLIDE B]	29	99	99
C/C1=C\[C@H](C)C[C@H](C)OC(=O)C[C@H](c2ccc(O)cc2)NC(=O)[C@@H](Cc2c(Br)[nH]c3ccccc23)N(C)C(=O)[C@H](C)NC(=O)[C@@H](C)C1 [JASPAMIDE]	13	100	99
CC[C@H]1NC(=O)[C@@H](C)C/C(C)=C/[C@H](C)C[C@H](C)OC(=O)C[C@H](c2ccc(O)cc2)NC(=O)[C@@H](Cc2c(Br)[nH]c3ccccc23)N(C)C1=O [JASPAMIDE D]	4.4	100	100
